Activity, IC50 and inhibition data for one molecule are collected here from ChEMBL document CHEMBL3808312, “Bioactive Constituents of Glycyrrhiza uralensis (Licorice): Discovery of the Effective Components of a Traditional Herbal Medicine” (J Nat Prod, 2016).

pIC50: −log10 of the molar value.

Assay [1] relates to SW480. The assay is described as follows: Cytotoxicity against human SW480 cells assessed as reduction in cell viability at 10 uM after 24 hrs by MTS assay. The class given is functional. The essentials:
(§1)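 Cells seeded at 5 × 10^3/well and cultured overnight, then exposed to compounds for 24 h. Viability read by MTS. Media: SW480 in RPMI1640, A549 in DMEM, MCF7 in MEM. Irinotecan positive control.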

In assay [2] the test system is HepG2. The assay is described as follows: Cytotoxicity against human HepG2 cells assessed as reduction in cell viability at 10 uM after 24 hrs by MTS assay. The class given is functional. For orientation: Formazan colour is commonly taken as a measure of viable cells.
In assay [3] the test system is A549. The assay can be described thus: Cytotoxicity against human A549 cells assessed as reduction in cell viability at 10 uM after 24 hrs by MTS assay. The class given is functional. A digest of the protocol: as §1
In assay [4] the test system is MCF7. The assay can be described thus: Cytotoxicity against human MCF7 cells assessed as reduction in cell viability at 10 uM after 24 hrs by MTS assay. It counts as functional. The essentials:
as §1

Assay [5] relates to HepG2. The assay is described as follows: Cytotoxicity against human HepG2 cells assessed as reduction in cell viability after 24 hrs by MTS assay. It counts as functional, cell-based. Particulars: HepG2, 24 h. The essentials: (§2)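 Cells seeded at 5 × 10^3/well and cultured overnight, then exposed to compounds for 24 h. Viability read by MTS. Media: SW480 in RPMI1640, A549 in DMEM, MCF7 in MEM. […] Irinotecan positive control.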

Assay [6] concerns SW480. The assay is described as follows: Cytotoxicity against human SW480 cells assessed as reduction in cell viability after 24 hrs by MTS assay. The conditions noted are these: SW480, 24 h. It counts as functional, cell-based. The essentials:
as §2

Assay [7] relates to A549. The assay is described as follows: Cytotoxicity against human A549 cells assessed as reduction in cell viability after 24 hrs by MTS assay. The class given is functional, cell-based. Particulars: A549, 24 h. The essentials: as §2
In assay [8] the test system is MCF7. The assay can be described thus: Cytotoxicity against human MCF7 cells assessed as reduction in cell viability after 24 hrs by MTS assay. The conditions noted are these: MCF7, 24 h. The class given is functional, cell-based. A digest of the protocol:
as §2

Assay [9] concerns the target T1, Tyrosinase (Homo sapiens) (UniProt P14679).
T1 sequence (whole entry): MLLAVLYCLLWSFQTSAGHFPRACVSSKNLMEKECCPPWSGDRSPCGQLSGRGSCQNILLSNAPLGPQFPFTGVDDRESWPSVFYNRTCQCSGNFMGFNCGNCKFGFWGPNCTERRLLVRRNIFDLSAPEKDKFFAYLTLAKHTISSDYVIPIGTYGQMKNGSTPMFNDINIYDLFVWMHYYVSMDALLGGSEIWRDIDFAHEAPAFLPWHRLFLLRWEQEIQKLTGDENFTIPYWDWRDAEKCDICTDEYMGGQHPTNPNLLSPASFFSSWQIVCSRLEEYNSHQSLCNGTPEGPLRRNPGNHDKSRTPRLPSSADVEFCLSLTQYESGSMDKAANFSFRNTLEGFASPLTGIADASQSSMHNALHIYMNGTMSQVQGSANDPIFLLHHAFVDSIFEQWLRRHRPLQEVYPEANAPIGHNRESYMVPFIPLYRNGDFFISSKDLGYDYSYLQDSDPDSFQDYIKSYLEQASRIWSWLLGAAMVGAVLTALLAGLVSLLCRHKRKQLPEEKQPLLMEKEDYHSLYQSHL
The assay can be described thus: Inhibition of tyrosinase (unknown origin) using L-tyrosine as substrate assessed as oxidation of L-tyrosine at 20 uM after 15 mins. The essentials: (§3)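 Tyrosinase at 333 U/mL (stock) in 45 mM sodium phosphate, pH 6.6, with 2 mM L-tyrosine (stock). Incubated 37 °C for 15 min; oxidation read at 492 nm. Screened at 20 μM; dose-response for IC50. Glyasperin C positive control.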

The target of assay [10] is T2, Tyrosinase (Homo sapiens, UniProt P14679).
T2 sequence (P14679 whole entry): T1 sequence (whole entry)
The assay is described as follows: Inhibition of tyrosinase (unknown origin) using L-tyrosine as substrate assessed as oxidation of L-tyrosine after 15 mins. The essentials:
as §3

Usually pIC50 stands for the negative decadic logarithm of the IC50, by convention in mol/L. One may read the inhibition as the drop in the measured response relative to a control, in per cent. As for `COc1cc2c(c(OC)c1CC=C(C)C)C[C@H](c1ccc(O)cc1O)CO2` [GLYASPERIN D], the Activity in assay [1] came to 78%; in assay [2], 99%; in [3], 25%; in [4] it was 98%. The pIC50 is 5.42 in assay [5]; 5.14 in [6]; 4.89 in [7]; 5.17 in assay [8]; 6.81 in assay [10]. The inhibition in [9] is > 95%.
